Measurements of several laboratories.
Compare with care: the assays were run in different laboratories.
PIKFYVE: 1-phosphatidylinositol 3-phosphate 5-kinase (PIKFYVE, Homo sapiens, UniProt Q9Y2I7)
PIK3CA: Phosphatidylinositol 4,5-bisphosphate 3-kinase catalytic subunit alpha isoform (PIK3CA, Homo sapiens, UniProt P42336)
CELA1: Chymotrypsin-like elastase family member 1 (CELA1, Sus scrofa, UniProt P00772)
KDR: Vascular endothelial growth factor receptor 2 (KDR, Homo sapiens, UniProt P35968)

Compound	target	test	conditions	IC50
CC(C)=CCc1c(O)cc(O)c2c1O[C@H](c1ccc(O)cc1)CC2=O	Cytochrome P450 1A1 (CYP1A1, Homo sapiens, UniProt P04798)	enzyme activity, inhibitor, fluorescence	15 min, pH 7.4	380 nM
COC(C)(C)C#Cc1ccc2[nH]c3c(c2c1)-c1nc(N)ncc1CCC3	PIKFYVE	enzyme activity, inhibitor, ADP detection		6.2 nM
C[C@H](CS)C(=O)N1CCC[C@@H]1C(=O)O	Beta-lactamase L1 (Stenotrophomonas maltophilia, UniProt P52700)	enzyme activity, inhibitor		67100 nM
COc1cccc(/C=C2\SC(=S)NC2=O)c1OCc1ccccc1	PIK3CA	enzyme activity, inhibitor, radiometric		> 100000 nM
O=C(NCc1ccc(N2CCOCC2)cc1)c1cnc2c(SSc3cccc4cc(C(=O)NCc5ccc(N6CCOCC6)cc5)cnc34)cccc2c1	STAM-binding protein (STAMBP, Homo sapiens, UniProt O95630)	enzyme activity, inhibitor, FRET		900 nM
COc1ccc(CNc2c(CO)cnc3c(C4CC4)cc(C#N)cc23)cn1	High affinity cGMP-specific 3',5'-cyclic phosphodiesterase 9A (PDE9A, Homo sapiens, UniProt O76083)	enzyme activity, inhibitor		> 10000 nM
CN1CCN(c2ccc(Nc3ncc4cc(C#N)c(=O)n(C5CCCC5)c4n3)cc2)CC1	Dual specificity tyrosine-phosphorylation-regulated kinase 2 (DYRK2, Homo sapiens, UniProt Q92630)	enzyme activity, inhibitor		30600 nM
NCCCC[C@H](NC(=O)[C@@H]1CCCN1C(=O)[C@@H]1CSSC[C@H](N)C(=O)N[C@@H](Cc2ccc(O)cc2)C(=O)N[C@@H](Cc2ccccc2)C(=O)N[C@@H](CCC(N)=O)C(=O)N[C@@H](CC(N)=O)C(=O)N1)C(=O)NCC(N)=O	Vasopressin V1a receptor (AVPR1A, Homo sapiens, UniProt P37288)	ligand displacement, radioligand	cell membranes	2.9 nM
CC(=O)NC(C)(C)C#Cc1ccc2[nH]c3c(c2c1)-c1nc(N)ncc1CCC3	PIKFYVE	target engagement in cells, BRET		> 10000 nM
C[C@@H]1COCCN1c1nc(-c2cnc(N)nc2C(F)F)nc(N2CCOCC2)n1	PIK3CA	ligand displacement, TR-FRET		26.1 nM
NC(=O)c1ccc[n+]([C@@H]2O[C@H](COP(=O)([O-])OP(=O)(O)OC[C@H]3O[C@@H](n4cnc5c(N)ncnc54)[C@H](O)[C@@H]3O)[C@@H](O)[C@H]2O)c1	Protein mono-ADP-ribosyltransferase PARP15 (PARP15, Homo sapiens, UniProt Q460N3)	enzyme activity, inhibitor		637000 nM
Cc1ccc(C(C)C)cc1NC(=O)COC(=O)c1ccc(O)cc1	CELA1	enzyme activity, inhibitor, absorbance		81900 nM
C[C@@H]1O[C@@H](OC[C@H]2O[C@@H](Oc3c(-c4ccc(O)cc4)oc4cc(O)cc(O)c4c3=O)[C@H](O[C@@H]3O[C@H](CO)[C@@H](O)[C@H](O)[C@H]3O)[C@@H](O)[C@@H]2O)[C@H](O)[C@H](O)[C@H]1O	Prostaglandin G/H synthase 2 (PTGS2, Ovis aries, UniProt P79208)	enzyme activity, inhibitor, absorbance		45200 nM
CCn1ncc2c1-c1cnc(N)c(c1)O[C@H](C)c1cc(F)ccc1-c1nn(C)nc1C2	Protein-tyrosine kinase 6 (PTK6, Homo sapiens, UniProt Q13882)	enzyme activity, inhibitor, radiometric		184 nM
O=C1NC(=S)S/C1=C\c1ccc(C(=O)O)cc1	PIK3CA	enzyme activity, inhibitor, radiometric		> 100000 nM
CCC(C)(O)C#Cc1ccc2[nH]c3c(c2c1)-c1nc(N)ncc1CCC3 (stereo not drawn)	PIKFYVE	enzyme activity, inhibitor, ADP detection		1.9 nM
O=C(O)CCc1ccc(O)c(CN(CCN(CC(=O)O)Cc2cc(CCC(=O)NCCCCCC(=O)NCCCC[C@H](NC(=O)N[C@@H](CCC(=O)O)C(=O)O)C(=O)O)ccc2O)CC(=O)O)c1	Glutamate carboxypeptidase 2 (FOLH1, Homo sapiens, UniProt Q04609)	ligand displacement, radioligand		24.3 nM
Cc1ccc(C(=O)Nc2ccc(Oc3cc4cnn(C)c4cc3-c3cn[nH]c3)c(F)c2)c(=O)n1-c1ccc(F)cc1	KDR	enzyme activity, inhibitor, radiometric		53 nM
CNC(=O)c1cc2c(Oc3ccc(NC(=O)C4(C(=O)Nc5ccc(F)cc5)CC4)cc3)ccnc2cc1OC	KDR	enzyme activity, inhibitor, TR-FRET		12.1 nM
Cc1ccc(C(C)C)cc1NC(=O)COC(=O)/C=C/c1ccc(O)cc1	CELA1	enzyme activity, inhibitor, absorbance		23300 nM
O=C1NC(=S)S/C1=C\c1c[nH]c2ccccc12	PIK3CA	enzyme activity, inhibitor, radiometric		> 100000 nM
